Data as given in ChEMBL document CHEMBL4270598, “Synthesis and discovery of a drug candidate for treatment of idiopathic pulmonary fibrosis through inhibition of TGF-β1 pathway” (Eur J Med Chem, 2018).
The source made the active and inactive calls. No cut-off for these calls is given here.

Tests used:
[1] = Tmax in Sprague-Dawley rat at 150 mg/kg, po by LC-MS/MS analysis; type: ADME, organism-based; details: in vivo
Summary of the method: (§1)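 Male Sprague-Dawley rats (220-350 g) given a single dose, IV 30 mg/kg or PO 150 mg/kg. Heparinized blood sampled at 2 min-8 h (IV) or 5 min-12 h (PO). Plasma protein-precipitated with acetonitrile/MeOH containing buspirone internal standard. Drug quantified by LC/MS-MS, parameters from non-compartmental analysis. n = 5 per curve.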

Rattus norvegicus [2] = assay: AUC (0 to infinity) in Sprague-Dawley rat at 150 mg/kg, po by LC-MS/MS analysis; type: ADME, organism-based; design: dose 150 mg/kg, time infinity, route oral; details: in vivo; summary of the method: as §1
[3] = Drug metabolism in rat plasma assessed as (3aR,4aR,5R,6R,8aR,9aR)-6-Hydroxy-8a-methyl-3-methylenedecahydro-2H-spiro[naphtho[2,3-b]furan-5,2'-oxiran]-2-one formation after 12 hrs by LC-MS/MS analysis; type: ADME, cell-free
Summary of the method: (§2)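 Compound solution (1 mM stock) added 1:100 into blank plasma and incubated at 37 °C for up to 12 h. Aliquots quenched in acetonitrile/MeOH with buspirone internal standard and centrifuged. Parent compound and released products quantified by LC/MS-MS.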

[4] = Half life in Sprague-Dawley rat at 30 mg/kg, iv by LC-MS/MS analysis; type: ADME, organism-based; details: in vivo; summary of the method: as §1
Rattus norvegicus [5] = assay: AUC (0 to infinity) in Sprague-Dawley rat at 30 mg/kg, iv by LC-MS/MS analysis; type: ADME, organism-based; design: dose 30 mg/kg, time infinity, route intravenous; details: in vivo; summary of the method: as §1
[6] = Cmax in Sprague-Dawley rat at 150 mg/kg, po by LC-MS/MS analysis; type: ADME, organism-based; design: dose 150 mg/kg, route oral; details: in vivo; summary of the method: as §1
[7] = biological target: T1, Transforming growth factor beta-1 proprotein/Mothers against decapentaplegic homolog 3 (Homo sapiens) (UniProt P84022+P01137); assay: Inhibition of TGF-beta1/smad3 signaling pathway in human HFL cells assessed as decrease in smad3 phosphorylation at 10 uM after 30 mins by Western blot analysis; type: cell-based
Summary of the method: (§3)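 HFL1 human lung fibroblasts given TGF-β1 (5 ng/mL) with or without compound at 10 µM: 24 h for α-SMA (cell lysate) and collagen I (medium), 30 min for p-Smad3. RIPA lysis with phosphatase inhibitor, then Western blot. Band density normalized to β-actin. n=3.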

Mus musculus [8] = assay: In vivo inhibition of TGF-beta1/smad3 signaling pathway in bleomycin-induced pulmonary fibrosis in C57BL/6 mouse model assessed as decrease in smad3 phosphorylation in lung tissue at 100 mg/kg, po qd administered from day 7 to 14 by Western blot analysis; type: functional, organism-based
[9] = Tmax in Sprague-Dawley rat at 30 mg/kg, iv by LC-MS/MS analysis; type: ADME, organism-based; details: in vivo; summary of the method: as §1
Mus musculus [10] = assay: In vivo inhibition of TGF-beta1/smad3 signaling pathway in bleomycin-induced pulmonary fibrosis in C57BL/6 mouse model assessed as decrease in smad3 phosphorylation level in lung tissue at 100 mg/kg, po qd administered from day 7 to 14 by immunohistochemical analysis; type: functional, organism-based
Summary of the method: (§4)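 Lungs from bleomycin-challenged C57BL/6 mice (2 U/kg intratracheal; 100 mg/kg daily, days 7-14) were paraffin-embedded and dewaxed. Citrate (0.01 M) microwave antigen retrieval, then 5% serum block. Primary antibodies overnight at 4 °C: α-SMA 1:200, collagen I 1:100, p-Smad3 1:50. Secondary antibody 1 h at room temperature, then hematoxylin counterstain and microscopy.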

[11] = Half life in Sprague-Dawley rat at 150 mg/kg, po by LC-MS/MS analysis; type: ADME, organism-based; details: in vivo; summary of the method: as §1
Mus musculus [12] = assay: Antifibrotic activity in bleomycin-induced pulmonary fibrosis in C57BL/6 mouse model assessed as decrease in ECM production at 100 mg/kg, po qd administered from day 7 to 14 by hematoxylin-eosin staining based fluorescence microscopy; type: functional, organism-based
Summary of the method: (§5)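 Male C57BL/6 mice (7-8 weeks, n=5/group) given intratracheal bleomycin 2 U/kg under chloral hydrate anaesthesia. Dosing at 100 mg/kg daily from day 7 to day 14, sacrifice at day 14. Left lungs formalin-fixed, paraffin-embedded, 5 µm sections HE-stained. Fibrosis ratio taken as fibrotic-region pixels over total lung pixels.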

[13] = Stability in rat plasma assessed as parent compound remaining after 3 hrs by LC-MS/MS analysis; type: ADME, cell-free; details: read-out: Stability; summary of the method: as §2
Mus musculus [14] = assay: Toxicity in C57/BL6 mouse assessed as mouse survival at 2 g/kg administered orally via gavage daily as single dose for 7 days; type: organism-based; details: in vivo, po, 2000 mg/kg, 168 h
Summary of the method: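 C57BL/6 mice, 20-22 g, dosed by oral gavage once daily at 2 g/kg for 7 days, n = 10; survival recorded.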

[15] = biological target: T2, Transforming growth factor beta-1 proprotein/Mothers against decapentaplegic homolog 3 (Mus musculus) (UniProt P04202+Q8BUN5); assay: Inhibition of TGF-beta1/smad3 signaling pathway in mouse NIH/3T3 cells after 18 hrs by CAGA-luciferase reporter gene assay; type: cell-based
[16] = biological target: T1, Transforming growth factor beta-1 proprotein/Mothers against decapentaplegic homolog 3 (Homo sapiens); assay: Inhibition of TGF-beta1/smad3 signaling pathway in human HFL cell extract assessed as decrease in alpha-SMA protein expression at 10 uM after 24 hrs by Western blot analysis; summary of the method: as §3
[17] = biological target: T1, Transforming growth factor beta-1 proprotein/Mothers against decapentaplegic homolog 3 (Homo sapiens); assay: Inhibition of TGF-beta1/smad3 signaling pathway in human HFL cells assessed as decrease in Col1 protein expression level at 10 uM after 24 hrs by Western blot analysis; type: cell-based; summary of the method: as §3
[18] = Oral bioavailability in Sprague-Dawley rat at 150 mg/kg by LC-MS/MS analysis; type: ADME, organism-based; details: in vivo; summary of the method: as §1
Mus musculus [19] = assay: Toxicity in C57/BL6 mouse assessed as mouse survival at 1 to 5 g/kg administered orally via gavage as single dose; type: organism-based; details: in vivo, po
Summary of the method: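 Male-unspecified C57BL/6 mice, 20-22 g; single oral gavage dose at 1, 2, 3, 4 and 5 g/kg, n = 10; survival recorded.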

Rattus norvegicus [20] = assay: AUC (0 to t) in Sprague-Dawley rat at 150 mg/kg, po by LC-MS/MS analysis; type: ADME, organism-based; details: in vivo; summary of the method: as §1
Mus musculus [21] = assay: In vivo inhibition of TGF-beta1/smad3 signaling pathway in bleomycin-induced pulmonary fibrosis in C57BL/6 mouse model assessed as decrease in Col1 level in lung tissue at 100 mg/kg, po qd administered from day 7 to 14 by immunohistochemical analysis; type: functional, organism-based; summary of the method: as §4
[22] = biological target: T2, Transforming growth factor beta-1 proprotein/Mothers against decapentaplegic homolog 3 (Mus musculus); assay: Inhibition of TGF-beta1/smad3 signaling pathway in mouse NIH/3T3 cells assessed as decrease in ECM production at 10 uM after 24 hrs; type: cell-based
Mus musculus [23] = assay: In vivo inhibition of TGF-beta1/smad3 signaling pathway in bleomycin-induced pulmonary fibrosis in C57BL/6 mouse model assessed as decrease in Col1 protein expression level in lung tissue at 100 mg/kg, po qd administered from day 7 to 14 by Western blot analysis; type: functional, organism-based
Mus musculus [24] = assay: In vivo inhibition of TGF-beta1/smad3 signaling pathway in bleomycin-induced pulmonary fibrosis in C57BL/6 mouse model assessed as decrease in alpha-SMA level in lung tissue at 100 mg/kg, po qd administered from day 7 to 14 by immunohistochemical analysis; type: functional, organism-based; summary of the method: as §4
[25] = Cmax in Sprague-Dawley rat at 30 mg/kg, iv by LC-MS/MS analysis; type: ADME, organism-based; design: dose 30 mg/kg, route intravenous; details: in vivo; summary of the method: as §1
[26] = biological target: T2, Transforming growth factor beta-1 proprotein/Mothers against decapentaplegic homolog 3 (Mus musculus); assay: Inhibition of TGF-beta1/smad3 signaling pathway in mouse NIH/3T3 cell extract assessed as decrease in alpha-SMA protein expression at 10 uM after 24 hrs by Western blot analysis
Mus musculus [27] = assay: Antifibrotic activity in bleomycin-induced pulmonary fibrosis in C57BL/6 mouse model assessed as decrease in collagen content in lung at 100 mg/kg, po qd administered from day 7 to 14 by spectrophotometric method; type: functional, organism-based
Summary of the method: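 Bleomycin model as above: 2 U/kg intratracheal in male C57BL/6 mice, 100 mg/kg daily from day 7 to day 14. Right lungs collected at day 14, dried and acid-hydrolysed, filtered, and pH adjusted to 6.5-8.0. Hydroxyproline then measured by chloramine-T spectrophotometry.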

[28] = biological target: T2, Transforming growth factor beta-1 proprotein/Mothers against decapentaplegic homolog 3 (Mus musculus); assay: Inhibition of TGF-beta1/smad3 signaling pathway in mouse NIH/3T3 cell extract assessed as decrease in Smad3 phosphorylation at 10 uM after 30 mins by Western blot analysis; type: protein assay
Rattus norvegicus [29] = assay: AUC (0 to t) in Sprague-Dawley rat at 30 mg/kg, iv by LC-MS/MS analysis; type: ADME, organism-based; details: in vivo; summary of the method: as §1
Mus musculus [30] = assay: Antifibrotic activity in bleomycin-induced pulmonary fibrosis in C57BL/6 mouse model assessed as fibrotic area in lungs at 100 mg/kg, po qd administered from day 7 to 14 by hematoxylin-eosin staining based fluorescence microscopy; type: functional; summary of the method: as §5
Mus musculus [31] = assay: Toxicity in C57/BL6 mouse assessed as appearance of systemic symptoms at 2 g/kg administered orally via gavage daily as single dose for 30 days; type: organism-based; details: in vivo, po, 2000 mg/kg, 720 h
Summary of the method: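 C57BL/6 mice given compound by oral gavage at 2 g/kg once daily for 30 days (n=10) and observed for systemic symptoms and deaths.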

[32] = Drug metabolism in rat plasma assessed as (1aR,2S,5aR,6aR,9aR,9bS)-2,5a-Dimethyl-9-methyleneoctahydro-2H-oxireno[2',3':4,4a]naphtho[2,3-b]furan-8(9H)-one formation after 12 hrs by LC-MS/MS analysis; type: ADME, cell-free; summary of the method: as §2

T1 sequence (P01137 whole entry, looked up): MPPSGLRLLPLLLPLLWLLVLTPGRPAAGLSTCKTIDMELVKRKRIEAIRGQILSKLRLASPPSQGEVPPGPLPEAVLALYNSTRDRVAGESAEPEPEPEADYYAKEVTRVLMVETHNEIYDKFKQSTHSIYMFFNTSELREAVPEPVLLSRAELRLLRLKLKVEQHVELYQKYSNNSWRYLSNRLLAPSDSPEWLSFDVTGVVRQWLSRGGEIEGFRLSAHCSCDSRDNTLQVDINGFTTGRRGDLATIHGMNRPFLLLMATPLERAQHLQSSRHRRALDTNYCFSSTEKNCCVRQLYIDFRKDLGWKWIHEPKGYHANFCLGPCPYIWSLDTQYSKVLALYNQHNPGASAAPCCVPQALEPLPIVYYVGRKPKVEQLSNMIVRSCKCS
T1 sequence (P84022 whole entry, looked up): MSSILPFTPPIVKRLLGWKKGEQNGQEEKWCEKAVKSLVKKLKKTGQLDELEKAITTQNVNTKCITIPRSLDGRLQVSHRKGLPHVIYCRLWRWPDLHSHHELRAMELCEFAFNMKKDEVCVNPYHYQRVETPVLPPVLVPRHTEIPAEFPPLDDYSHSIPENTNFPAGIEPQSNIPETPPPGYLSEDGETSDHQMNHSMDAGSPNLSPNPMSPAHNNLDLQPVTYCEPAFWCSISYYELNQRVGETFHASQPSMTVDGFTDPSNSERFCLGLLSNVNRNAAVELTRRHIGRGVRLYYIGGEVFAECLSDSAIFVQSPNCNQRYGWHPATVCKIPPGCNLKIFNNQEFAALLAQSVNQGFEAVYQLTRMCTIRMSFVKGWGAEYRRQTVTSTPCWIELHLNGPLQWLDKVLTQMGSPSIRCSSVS
T2 sequence (P04202 279-390 limits assumed): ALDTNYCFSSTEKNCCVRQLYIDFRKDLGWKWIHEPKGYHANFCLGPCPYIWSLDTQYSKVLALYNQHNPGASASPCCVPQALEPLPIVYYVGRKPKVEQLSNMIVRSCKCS
T2 sequence (Q8BUN5 2-425 partner limits assumed): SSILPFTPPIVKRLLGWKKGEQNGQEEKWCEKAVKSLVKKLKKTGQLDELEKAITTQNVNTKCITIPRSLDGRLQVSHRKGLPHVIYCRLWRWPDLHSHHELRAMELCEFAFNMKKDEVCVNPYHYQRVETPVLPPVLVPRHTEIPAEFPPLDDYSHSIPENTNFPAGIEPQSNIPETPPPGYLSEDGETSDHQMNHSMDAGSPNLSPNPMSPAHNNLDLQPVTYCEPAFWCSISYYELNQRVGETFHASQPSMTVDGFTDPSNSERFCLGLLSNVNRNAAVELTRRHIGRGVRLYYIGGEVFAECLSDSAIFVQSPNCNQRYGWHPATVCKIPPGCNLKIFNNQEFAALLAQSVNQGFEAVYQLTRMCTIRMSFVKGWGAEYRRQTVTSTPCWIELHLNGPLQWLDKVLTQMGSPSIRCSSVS

Compound	Tmax [1]	AUC (Rattus norvegicus [2])	half-life [4]	AUC (Rattus norvegicus [5])	Cmax [6]	inhibition [7]	inhibition (Mus musculus [8])	Tmax [9]	inhibition (Mus musculus [10])	half-life [11]	Activity (Mus musculus [12])	remaining at 3 h [13]	Activity (Mus musculus [14])	inhibition [15]	inhibition [16]	inhibition [17]	bioavailability [18]	Activity (Mus musculus [19])	AUCt (Rattus norvegicus [20])	inhibition (Mus musculus [21])	other results
CN(C)C[C@@H]1C(=O)O[C@@H]2C[C@@]3(C)CC[C@@H](O)[C@]4(CO4)[C@@H]3C[C@H]12.O=C(O)/C=C/C(=O)O	42 min	174000 ng·h/mL	81 min	44900 ng·h/mL	62300 ng/mL	Active	Active	17 min	Active	121 min	Active	> 50%	Non-Toxic	Dose-dependent effect	Active	Active	78%	Non-Toxic	171000 ng·h/mL	Active	Drug metabolism [3]: Metabolite_Detected; inhibition [22]: Active; inhibition (Mus musculus [23]): Active; inhibition (Mus musculus [24]): Active; Cmax [25]: 22700 ng/mL; inhibition [26]: Active; Activity (Mus musculus [27]): Active; inhibition [28]: Active; AUCt (Rattus norvegicus [29]): 43800 ng·h/mL; Activity (Mus musculus [30]): 60.5%
C[C@H]1CCC[C@]2(C)C[C@H]3OC(=O)[C@@H](CN(C)C)[C@H]3[C@@H]3O[C@@]132.O=C(O)/C=C/C(=O)O	30 min	37800 ng·h/mL	73 min	10000 ng·h/mL	18500 ng/mL	Active	Active	2 min	Active	85 min	Active	> 50%	Non-Toxic	Dose-dependent effect	Active	Active	75%	Non-Toxic	37600 ng·h/mL	Active	Activity (Mus musculus [31]): Non-Toxic; Drug metabolism [32]: Metabolite_Detected; inhibition [22]: Active; inhibition (Mus musculus [23]): Active; inhibition (Mus musculus [24]): Active; Cmax [25]: 17500 ng/mL; inhibition [26]: Active; Activity (Mus musculus [27]): Active; inhibition [28]: Active; AUCt (Rattus norvegicus [29]): 10000 ng·h/mL; Activity (Mus musculus [30]): 71.8%
